In ChEMBL document CHEMBL4257478, “Design, synthesis and evaluation of (R)-3-(7-(methyl(7H-pyrrolo[2,3-d]pyrimidin-4-yl)amino)-5-azaspiro[2.4]heptan-5-yl)-3-oxopropanenitrile as a JAK1-selective inhibitor” (Medchemcomm, 2018):

Legend:
[1] = molecular target: Tyrosine-protein kinase JAK1 (Homo sapiens, UniProt P23458); assay: Inhibition of human JAK1 using GEEPLYWSFPAKKK as substrate after 40 mins in presence of [gamma-33P-ATP] by scintillation counting method
[2] = molecular target: Tyrosine-protein kinase JAK2 (Homo sapiens, UniProt O60674); assay: Inhibition of human JAK2 using KTFCGTPEYLAPEVRREPRILSEEEQEMFRDFDYIADWC as substrate after 40 mins in presence of [gamma-33P-ATP] by scintillation counting method
Tyrosine-protein kinase JAK2, sequence (O60674 whole entry): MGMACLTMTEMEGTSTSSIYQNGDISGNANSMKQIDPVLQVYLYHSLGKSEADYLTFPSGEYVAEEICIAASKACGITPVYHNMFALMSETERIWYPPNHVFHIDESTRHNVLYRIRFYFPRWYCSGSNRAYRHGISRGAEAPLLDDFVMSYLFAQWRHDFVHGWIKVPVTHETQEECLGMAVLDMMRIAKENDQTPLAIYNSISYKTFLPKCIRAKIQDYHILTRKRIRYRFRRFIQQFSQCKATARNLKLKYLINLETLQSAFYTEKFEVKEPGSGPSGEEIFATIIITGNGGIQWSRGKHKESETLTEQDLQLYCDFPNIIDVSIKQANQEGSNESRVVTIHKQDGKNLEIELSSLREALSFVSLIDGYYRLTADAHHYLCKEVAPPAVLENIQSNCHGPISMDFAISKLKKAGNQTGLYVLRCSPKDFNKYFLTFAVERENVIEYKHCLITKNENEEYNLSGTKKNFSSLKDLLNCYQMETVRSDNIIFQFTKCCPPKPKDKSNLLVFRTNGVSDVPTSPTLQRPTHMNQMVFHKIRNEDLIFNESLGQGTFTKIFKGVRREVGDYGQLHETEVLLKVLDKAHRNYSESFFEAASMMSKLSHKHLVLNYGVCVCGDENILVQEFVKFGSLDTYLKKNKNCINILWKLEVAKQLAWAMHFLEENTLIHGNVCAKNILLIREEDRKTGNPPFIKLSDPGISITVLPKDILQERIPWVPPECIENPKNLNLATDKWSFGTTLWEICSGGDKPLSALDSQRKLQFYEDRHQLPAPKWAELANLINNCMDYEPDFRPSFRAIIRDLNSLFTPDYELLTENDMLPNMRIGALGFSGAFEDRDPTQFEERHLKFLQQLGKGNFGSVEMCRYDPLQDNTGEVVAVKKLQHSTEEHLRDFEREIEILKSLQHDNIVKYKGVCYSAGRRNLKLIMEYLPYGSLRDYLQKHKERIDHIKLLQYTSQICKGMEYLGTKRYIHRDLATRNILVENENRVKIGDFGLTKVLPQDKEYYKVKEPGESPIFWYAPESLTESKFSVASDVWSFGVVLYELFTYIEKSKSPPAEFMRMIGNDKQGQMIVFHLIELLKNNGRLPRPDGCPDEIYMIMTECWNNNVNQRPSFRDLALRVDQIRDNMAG

[3] = organism: Homo sapiens; assay: Selectivity index, ratio of IC50 for human JAK2 to IC50 for human JAK1
Method in brief: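 Kinase activity assays run as a commercial service at Km ATP; IC50 values fitted from concentration-response data; ratio of JAK2 to JAK1 IC50.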

Tyrosine-protein kinase JAK1, sequence (P23458 whole entry): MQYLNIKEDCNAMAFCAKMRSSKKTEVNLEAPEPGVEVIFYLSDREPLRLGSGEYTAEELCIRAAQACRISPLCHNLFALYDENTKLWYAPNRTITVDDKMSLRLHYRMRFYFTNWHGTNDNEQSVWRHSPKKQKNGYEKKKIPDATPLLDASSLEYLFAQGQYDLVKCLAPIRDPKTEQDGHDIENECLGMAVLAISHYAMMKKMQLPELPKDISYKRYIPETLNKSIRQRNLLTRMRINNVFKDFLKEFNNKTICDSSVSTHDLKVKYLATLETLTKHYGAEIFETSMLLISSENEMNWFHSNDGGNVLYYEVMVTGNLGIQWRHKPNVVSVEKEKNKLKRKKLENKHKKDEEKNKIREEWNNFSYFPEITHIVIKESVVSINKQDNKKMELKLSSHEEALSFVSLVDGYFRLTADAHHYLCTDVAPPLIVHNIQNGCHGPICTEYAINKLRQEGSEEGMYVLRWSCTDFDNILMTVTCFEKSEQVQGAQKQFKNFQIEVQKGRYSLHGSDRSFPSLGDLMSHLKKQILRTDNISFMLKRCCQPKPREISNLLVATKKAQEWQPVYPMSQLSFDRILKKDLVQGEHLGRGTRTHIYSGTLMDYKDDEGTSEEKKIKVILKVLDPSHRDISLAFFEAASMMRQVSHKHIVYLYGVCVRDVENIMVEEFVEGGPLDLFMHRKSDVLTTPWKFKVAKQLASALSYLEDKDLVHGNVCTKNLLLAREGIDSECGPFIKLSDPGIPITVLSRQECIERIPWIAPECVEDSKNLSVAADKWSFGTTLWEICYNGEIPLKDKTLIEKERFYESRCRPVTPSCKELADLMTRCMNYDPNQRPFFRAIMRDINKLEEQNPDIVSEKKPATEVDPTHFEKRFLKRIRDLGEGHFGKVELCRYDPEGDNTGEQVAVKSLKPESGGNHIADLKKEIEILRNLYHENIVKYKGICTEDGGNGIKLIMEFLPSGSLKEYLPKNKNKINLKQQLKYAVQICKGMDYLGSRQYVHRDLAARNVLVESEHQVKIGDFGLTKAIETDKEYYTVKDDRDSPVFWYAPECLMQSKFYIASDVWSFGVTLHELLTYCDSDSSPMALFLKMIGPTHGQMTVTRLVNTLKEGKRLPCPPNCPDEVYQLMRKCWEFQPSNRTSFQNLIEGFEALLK

| IC50 [1] [nM] | IC50 [2] [nM] | Ratio IC50 [3] | Compound |
| --- | --- | --- | --- |
| 34 | 1200 | 35 | CC(C)COC(=O)N1C[C@H](N(C)c2ncnc3[nH]ccc23)C2(CC2)C1 |
| 2.8 | 8.4 | 3 | CN(c1ncnc2[nH]ccc12)[C@H]1CN(S(=O)(=O)c2cccc(F)c2)CC12CC2 |
| 120 | 98000 | 820 | CN(c1ncnc2[nH]ccc12)[C@H]1CN(Cc2ccccc2)CC12CC2 |
| 6.9 | 36 | 5.2 | CCCS(=O)(=O)N1C[C@H](N(C)c2ncnc3[nH]ccc23)C2(CC2)C1 |
| 9 | 51 | 5.7 | CN(c1ncnc2[nH]ccc12)[C@H]1CN(S(=O)(=O)c2ccccc2)CC12CC2 |
| 150 | 6300 | 42 | CN(c1ncnc2[nH]ccc12)[C@H]1CN(C(=O)c2ccccc2)CC12CC2 |
| 9.3 | 180 | 19 | COc1ccc(S(=O)(=O)N2C[C@H](N(C)c3ncnc4[nH]ccc34)C3(CC3)C2)cc1 |
| 21 | 250 | 12 | CN(c1ncnc2[nH]ccc12)[C@H]1CN(C(=O)CN=[N+]=[N-])CC12CC2 |
| 85 | 1300 | 15 | Cc1ccc(NC(=O)N2C[C@H](N(C)c3ncnc4[nH]ccc34)C3(CC3)C2)cc1Cl |
| 20 | 130 | 6.5 | CC(C)S(=O)(=O)N1C[C@H](N(C)c2ncnc3[nH]ccc23)C2(CC2)C1 |
| 53 | 930 | 18 | CN(c1ncnc2[nH]ccc12)[C@H]1CN(C(=O)c2ccco2)CC12CC2 |
| 23 | 1000 | 43 | CN(c1ncnc2[nH]ccc12)[C@H]1CN(C(=O)Nc2ccc(F)cc2)CC12CC2 |
| 31 | 260 | 8.4 | CN(c1ncnc2[nH]ccc12)[C@H]1CN(S(=O)(=O)N2CCOCC2)CC12CC2 |
| 12 | 66 | 5.5 | Cc1cccc(S(=O)(=O)N2C[C@H](N(C)c3ncnc4[nH]ccc34)C3(CC3)C2)c1 |
| 54 | 2800 | 52 | CN(c1ncnc2[nH]ccc12)[C@H]1CN(C(=O)Nc2cc(Cl)ccc2Cl)CC12CC2 |
| 40 | 1300 | 33 | CN(c1ncnc2[nH]ccc12)[C@H]1CN(C(=O)Nc2ccc(Cl)c(Cl)c2)CC12CC2 |
| 16 | 1400 | 88 | CN(c1ncnc2[nH]ccc12)[C@H]1CN(S(=O)(=O)c2ccc(C(F)(F)F)cc2)CC12CC2 |
| 120 | 4700 | 39 | CN(c1ncnc2[nH]ccc12)[C@H]1CN(C(=O)Nc2ccc(Cl)cc2Cl)CC12CC2 |
| 12 | 420 | 35 | CN(c1ncnc2[nH]ccc12)[C@H]1CN(C(=O)Nc2ccccc2)CC12CC2 |
| 520 | 16000 | 31 | CC(=O)NCC(=O)N1C[C@H](N(C)c2ncnc3[nH]ccc23)C2(CC2)C1 |
| 69 | 4400 | 64 | CN(c1ncnc2[nH]ccc12)[C@H]1CN(C(=O)NC2CCCCC2)CC12CC2 |
| 74 | 1300 | 18 | CN(c1ncnc2[nH]ccc12)[C@H]1CN(C(=O)Nc2cccc(Cl)c2Cl)CC12CC2 |
| 500 | 9100 | 18 | CN(c1ncnc2[nH]ccc12)[C@H]1CN(C(=O)c2ccccc2C(F)(F)F)CC12CC2 |

| IC50 [1] [nM] | IC50 [2] [nM] | Ratio IC50 [3] | Compound |
| --- | --- | --- | --- |
| 140 | 6500 | 46 | CN(c1ncnc2[nH]ccc12)[C@H]1CN(C(=O)c2ccncc2)CC12CC2 |
| 180 | 2500 | 14 | CC(=O)N1CCC(C(=O)N2C[C@H](N(C)c3ncnc4[nH]ccc34)C3(CC3)C2)CC1 |
| 170 | 1200 | 7.1 | CN(c1ncnc2[nH]ccc12)[C@H]1CN(C(=O)C2CC2)CC12CC2 |
| 15 | 150 | 10 | CN(c1ncnc2[nH]ccc12)[C@H]1CN(S(=O)(=O)N2CCCCC2)CC12CC2 |
| 9.8 | 1100 | 110 | CN(c1ncnc2[nH]ccc12)[C@H]1CN(S(=O)(=O)c2ccc(C#N)cc2)CC12CC2 |
| 50 | 480 | 9.6 | CN(c1ncnc2[nH]ccc12)[C@H]1CN(S(=O)(=O)c2ccccc2C#N)CC12CC2 |
| 470 | 11000 | 23 | CN(c1ncnc2[nH]ccc12)[C@H]1CN(C(=S)Nc2cc(C(F)(F)F)cc(C(F)(F)F)c2)CC12CC2 |
| 17 | 150 | 8.8 | CN(c1ncnc2[nH]ccc12)[C@H]1CN(S(=O)(=O)c2ccc3ccccc3c2)CC12CC2 |
| 6.3 | 30 | 4.8 | CN(c1ncnc2[nH]ccc12)[C@H]1CN(S(=O)(=O)c2ccc([N+](=O)[O-])cc2)CC12CC2 |
| 1500 | 9100 | 6.1 | CN(c1ncnc2[nH]ccc12)[C@H]1CN(C(=O)Nc2ccccc2-c2ccccc2)CC12CC2 |
| 420 | 11000 | 26 | CN(c1ncnc2[nH]ccc12)[C@H]1CN(C(=O)c2cccc(C(F)(F)F)c2)CC12CC2 |
| 13 | 97 | 7.5 | CN(c1ncnc2[nH]ccc12)[C@H]1CN(S(=O)(=O)c2ccccc2F)CC12CC2 |
| 170 | 2800 | 16 | CC(C)C(=O)N1C[C@H](N(C)c2ncnc3[nH]ccc23)C2(CC2)C1 |
| 670 | 13000 | 19 | CNC(=O)CC(=O)N1C[C@H](N(C)c2ncnc3[nH]ccc23)C2(CC2)C1 |
| 77 | 1100 | 14 | CC(C)CC(=O)N1C[C@H](N(C)c2ncnc3[nH]ccc23)C2(CC2)C1 |
| 9.4 | 50 | 5.3 | CN(c1ncnc2[nH]ccc12)[C@H]1CN(S(=O)(=O)c2ccc(F)cc2)CC12CC2 |
| 26 | 470 | 18 | CN(c1ncnc2[nH]ccc12)[C@H]1CN(S(=O)(=O)c2ccccc2[N+](=O)[O-])CC12CC2 |
| 75 | 2800 | 37 | CCCCNC(=O)N1C[C@H](N(C)c2ncnc3[nH]ccc23)C2(CC2)C1 |
| 1.4 | 5.5 | 3.9 | CN(c1ncnc2[nH]ccc12)[C@H]1CN(S(=O)(=O)c2cccc([N+](=O)[O-])c2)CC12CC2 |
| 190 | 4500 | 24 | CN(c1ncnc2[nH]ccc12)[C@H]1CN(C(=O)c2ccc(C#N)cc2)CC12CC2 |
| 20 | 160 | 8 | CN(c1ncnc2[nH]ccc12)[C@H]1CN(C(=S)CC#N)CC12CC2 |
| 160 | 7800 | 49 | CN(c1ncnc2[nH]ccc12)[C@H]1CN(C(=O)c2cccnc2)CC12CC2 |

| Compound | IC50 [1] [nM] | IC50 [2] [nM] | Ratio IC50 [3] |
| --- | --- | --- | --- |
| CCCCN1C[C@H](N(C)c2ncnc3[nH]ccc23)C2(CC2)C1 | 230 | 15000 | 65 |
